Our source for the ED50 values is ChEMBL document CHEMBL1144927, “Discovery of a novel and highly potent noncompetitive AMPA receptor antagonist” (2003).

A value given as a limit tells only on which side of the number the result lay.

As a reminder, the ED50 is the midpoint of the dose-response relation.

A short description of assay [1]: Anticonvulsant activity against audiogenic seizures in DBA/2 mice 30 min after intraperitoneal administration (clonic phase). The format is functional. Conditions: Mus musculus, ip, 0.5 h. The method, boiled down:
(§1)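 DBA/2 mice, genetically susceptible to sound-induced seizures (8-12 g, 22-25 days old, either sex), were dosed ip in groups of 10 with vehicle or each dose. Dosing solution was freshly prepared in 50% DMSO/50% sterile 0.9% saline. Mice received auditory stimulation 30 min later and were scored for latency and incidence of seizure phases. ED50 per phase was fitted by Litchfield-Wilcoxon, with 95% confidence limits.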

The nature of assay [2]: Anticonvulsant activity against audiogenic seizures in DBA/2 mice 30 min after intraperitoneal administration (tonic phase). It is filed as functional. Conditions: Mus musculus, ip, 0.5 h. The method, boiled down:
as §1

In turn, `COc1cc2c(cc1OC)C(c1ccc(N)cc1)=NNC(=O)C2` had a median effective dose (ED50) in assay [1] of 15 µmol/kg. Take `COc1cc2c(cc1OC)C(c1ccc(F)cc1)N(C(C)=O)CC2` (stereo not given): the median effective dose (ED50) is 18 µmol/kg in assay [2] and 36.8 µmol/kg in assay [1]. Consider `COc1cc2c(cc1OC)C(c1ccc(Br)cc1)N(C(C)=O)CC2` (stereo not given), for which the median effective dose (ED50) in assay [2] is 16.5 µmol/kg; in assay [1], 43.1 µmol/kg.

As to `COc1cc2c(cc1OC)C(c1ccc([N+](=O)[O-])cc1)N(C(C)=O)CC2` (stereo not given), the 50% effective dose (ED50) in assay [2] and in assay [1] was above 100 µmol/kg throughout.

Regarding `COc1cc2c(cc1OC)C(c1ccc(Cl)cc1)N(C(C)=O)CC2` (stereo not given), the figures for the ED50 in assay [2] and in assay [1] were 2.4 µmol/kg and 4.2 µmol/kg, respectively. For `COc1cc2c(cc1OC)C(c1ccccc1)N(C(C)=O)CC2` (stereo not given), in that order: 37.7 µmol/kg and 53.5 µmol/kg. `COc1cc2c(cc1OC)C(c1ccc(N)cc1)N(C(C)=O)CC2` (stereo not given): the figures for the ED50 in assay [2] and in assay [1] were 21.1 µmol/kg and 32.1 µmol/kg, respectively.

For the compound `CC(=O)N1N=C(c2ccc(N)cc2)c2cc3c(cc2C[C@H]1C)OCO3` [TALAMPANEL], the median effective dose (ED50) was 9.7 µmol/kg in assay [2] and 13.4 µmol/kg in assay [1].
